ED50 and IC50 data for 34 compounds are collected here from ChEMBL document CHEMBL1124042, “Synthesis and potential antipsychotic activity of 1H-imidazo[1,2-c]pyrazolo[3,4-e]pyrimidines” (J Med Chem, 1988).

In experiment [1] the test system is Rattus norvegicus. The experiment is described as follows: Inhibition of shelf-jump avoidance in rats after peroral administration. The experiment is classed as functional. An outline of the steps:
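One-way shelf-jump conditioned avoidance responding in rats. ED50 determined from at least three doses (N = 9).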

Experiment [2] concerns Mus musculus. The experiment is described as follows: Inhibition of locomotor activity in mouse after intraperitoneal administration. The experiment is classed as functional.
Experiment [3] has as its system Mus musculus. Nature of the experiment: Inhibition of induction of ataxia in mouse after intraperitoneal administration. The experiment is classed as functional. Particulars: ip.
The subject of experiment [4] is Rattus norvegicus. The experiment is described as follows: Inhibition of Sidman avoidance in rats after peroral administration. Type of experiment: functional. The following applies: po. An outline of the steps:
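Continuous (Sidman) avoidance responding in rats with oral dosing. At least three doses per drug, four animals per dose. ED50 reported ± SEM.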

The target of experiment [5] is Serotonin 1 (5-HT1) receptor (Rattus norvegicus, UniProt P28564+P30940+P19327+P28565). The experiment is described as follows: Displacement of [3H]-5-HT from serotonin-1 neurotransmitter receptor in rat brain. Type of experiment: tissue-based. An outline of the steps:
(§1)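 Rat brain radioligand displacement binding. IC50 values (μM) were derived by nonlinear regression from four or five concentrations of compound.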
Background: In a radioligand displacement assay an active substance lowers the binding of a labelled ligand.

For another experiment, the target named is T1, Adenosine receptor A1 (Rattus norvegicus, UniProt P25099).
T1 sequence (P25099 whole entry): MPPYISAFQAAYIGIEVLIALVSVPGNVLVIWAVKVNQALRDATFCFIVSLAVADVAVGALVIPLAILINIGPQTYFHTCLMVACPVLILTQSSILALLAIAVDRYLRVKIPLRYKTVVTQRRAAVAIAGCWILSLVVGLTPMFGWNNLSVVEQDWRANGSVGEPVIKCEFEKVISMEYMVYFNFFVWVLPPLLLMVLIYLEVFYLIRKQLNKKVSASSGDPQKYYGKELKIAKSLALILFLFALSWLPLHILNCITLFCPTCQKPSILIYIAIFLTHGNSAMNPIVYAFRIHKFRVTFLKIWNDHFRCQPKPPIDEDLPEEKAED
Nature of the experiment: Displacement of [3H]-CHA (N6-Cyclohexyl adenosine) from adenosine A1 receptor in rat brain. The experiment is classed as tissue-based. An outline of the steps:
as §1

The next experiment relates to Monkey. The experiment is described as follows: Inhibition of Sidman avoidance in squirrel monkeys after the compound administered perorally. Type of experiment: functional. Particulars: in Saimiri, po. An outline of the steps:
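Oral dosing in squirrel monkeys trained on continuous (Sidman) avoidance responding. ED50 reported ± SEM.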

Experiment [6] in a line: Displacement of [3H]CHA (N6-Cyclohexyl adenosine) from rat brain adenosine A1 receptor.
The target of experiment [7] is Beta-1 adrenergic receptor (Rattus norvegicus, UniProt P18090). Nature of the experiment: Displacement of [3H]DHA (Dihydroalprenolol) from beta-1 adrenergic receptor in rat brain. The experiment is classed as tissue-based. The gist of the method: as §1
The target of experiment [8] is Beta-2 adrenergic receptor (Rattus norvegicus, UniProt P10608). The experiment is described as follows: Displacement of [3H]DHA (Dihydroalprenolol) from beta-2 adrenergic receptor in rat brain. Type of experiment: tissue-based. An outline of the steps:
as §1

[9] abbreviates: Rattus norvegicus, po, read-out: ED50.
Setting [10] is: Mus musculus, ip, read-out: ED50.

The structures appear in SMILES notation.

Chain of Beta-1 adrenergic receptor (P18090 whole entry): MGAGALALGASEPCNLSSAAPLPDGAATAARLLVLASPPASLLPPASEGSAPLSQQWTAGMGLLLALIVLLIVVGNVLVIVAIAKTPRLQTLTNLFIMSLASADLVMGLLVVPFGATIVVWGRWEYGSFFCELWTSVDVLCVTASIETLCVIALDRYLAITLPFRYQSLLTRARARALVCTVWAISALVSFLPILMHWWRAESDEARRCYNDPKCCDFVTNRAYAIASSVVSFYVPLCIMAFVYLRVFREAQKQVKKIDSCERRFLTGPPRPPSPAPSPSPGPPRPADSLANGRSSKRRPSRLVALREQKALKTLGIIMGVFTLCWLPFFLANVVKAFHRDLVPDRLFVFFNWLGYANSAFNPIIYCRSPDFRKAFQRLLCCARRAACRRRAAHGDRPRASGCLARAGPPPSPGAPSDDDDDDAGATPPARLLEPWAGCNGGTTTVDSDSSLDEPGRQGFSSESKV
Chain of Beta-2 adrenergic receptor (P10608 whole entry): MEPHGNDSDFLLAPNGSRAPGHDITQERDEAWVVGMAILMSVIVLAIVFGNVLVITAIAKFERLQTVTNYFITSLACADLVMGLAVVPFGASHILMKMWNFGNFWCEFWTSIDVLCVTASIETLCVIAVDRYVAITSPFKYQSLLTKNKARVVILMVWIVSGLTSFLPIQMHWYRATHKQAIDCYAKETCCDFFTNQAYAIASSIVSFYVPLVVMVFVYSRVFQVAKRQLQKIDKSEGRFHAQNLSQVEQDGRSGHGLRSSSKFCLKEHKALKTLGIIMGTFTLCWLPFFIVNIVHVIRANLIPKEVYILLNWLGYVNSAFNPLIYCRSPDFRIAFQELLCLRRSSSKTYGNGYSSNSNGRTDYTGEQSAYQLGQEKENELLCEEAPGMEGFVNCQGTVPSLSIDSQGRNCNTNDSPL

Regarding `CCOC(=O)CC1=Nc2c(C)nn(C)c2C2=NC(C)CN12` (configuration not stated), the ED50 in the experiment on Rattus norvegicus [1] (setting [9]), in the experiment on Mus musculus [2] (setting [10]) and with Mus musculus [3] was more than 100 mg/kg each time.
Regarding `CCC1=Nc2c(C)nn(C)c2C2=NCC(C)N12` (configuration not stated), the 50% effective dose (ED50) was 28.3 mg/kg in the experiment with Mus musculus [2] (setting [10]) and more than 100 mg/kg in the experiment on Mus musculus [3].
Regarding `CCn1nc(C)c2c1C1=NCCN1C(C)=N2`, the values for the ED50 with Mus musculus [2] (setting [10]), with Rattus norvegicus [4] and with Mus musculus [3] were 22.7 mg/kg, 15.3 mg/kg and more than 100 mg/kg, respectively.
Take `Cc1nc2c3c(nc(C)n2c1C)c(C)nn3C`: the 50% effective dose (ED50) in the experiment on Rattus norvegicus [1] (setting [9]) was 10 mg/kg; in the experiment with Mus musculus [2] (setting [10]) it was 39.7 mg/kg; in the experiment on Mus musculus [3], more than 100 mg/kg.
For the compound `CC1=Nc2c(C)nn(C)c2C2=NC(C)CN12` (configuration not stated), the values for the ED50 in the experiment on Mus musculus [2] (setting [10]) and with Mus musculus [3] were 32.1 mg/kg and more than 100 mg/kg, respectively.
In the case of `CCC1=Nc2c(C)nn(C)c2C2=NC(CC)CN12` (configuration not stated), the values for the ED50 in the experiment with Rattus norvegicus [1] (setting [9]), in the experiment with Mus musculus [2] (setting [10]) and in the experiment with Mus musculus [3] were 32 mg/kg, 21.7 mg/kg and more than 100 mg/kg, respectively.
For `CCc1nc2c(C)nn(C)c2c2nc(C)cn12`, the ED50 in the experiment with Mus musculus [2] (setting [10]) is 36.8 mg/kg; in the experiment on Rattus norvegicus [4], 11.4 mg/kg; in the experiment on Mus musculus [3] it was more than 100 mg/kg.
For the compound `CCc1nc2c(C)nn(C)c2c2ncc(C)n12`, the figures for the median effective dose (ED50) with Rattus norvegicus [1] (setting [9]), in the experiment with Mus musculus [2] (setting [10]) and in the experiment with Mus musculus [3] were 11 mg/kg, 35.5 mg/kg and more than 100 mg/kg, respectively.
On to `Cc1nn(C)c2c1N=CN1CCN=C21`, for which the values for the ED50 with Mus musculus [2] (setting [10]) and in the experiment with Mus musculus [3] were 39.3 mg/kg and more than 100 mg/kg, respectively.
Regarding `CCC1=Nc2c(C)nn(C)c2C2=NC(C)CN12` (configuration not stated), the figures for the ED50 in the experiment with Mus musculus [2] (setting [10]), in the experiment on Rattus norvegicus [4] and with Mus musculus [3] were 21.6 mg/kg, 15.7 mg/kg and more than 100 mg/kg, respectively.
With `CC[C@@H]1CN2C(C)=Nc3c(C)nn(C)c3C2=N1`, the ED50 in the experiment with Rattus norvegicus [1] (setting [9]) was 12 mg/kg; with Mus musculus [2] (setting [10]), 61.1 mg/kg; in the experiment on Mus musculus [3], more than 100 mg/kg.
For `CCC1=Nc2c(C)nn(C)c2C2=NCCN12`, the ED50 was 17 mg/kg in the experiment with Rattus norvegicus [1] (setting [9]), 22.8 mg/kg in the experiment with Mus musculus [2] (setting [10]), 24.4 mg/kg in the experiment with Rattus norvegicus [4] and more than 100 mg/kg in the experiment on Mus musculus [3].
Consider `CC1=Nc2c(C)nn(C)c2C2=N[C@@H](C(C)C)CN12`, for which the ED50 in the experiment with Mus musculus [2] (setting [10]) is 57.3 mg/kg; in the experiment with Mus musculus [3] it was more than 100 mg/kg.
For the compound `CCn1nc(C)c2c1C1=NCC(c3ccccc3)N1C(C)=N2` (configuration not stated), the 50% effective dose (ED50) is more than 100 mg/kg in the experiment on Rattus norvegicus [1] (setting [9]), 75.5 mg/kg in the experiment on Mus musculus [2] (setting [10]) and more than 100 mg/kg in the experiment with Mus musculus [3].
Consider `Cc1nn(C)c2c1N=C(c1ccccc1)N1CC(C)N=C21` (configuration not stated), for which the results for the ED50 in the experiment on Rattus norvegicus [1] (setting [9]), in the experiment on Mus musculus [2] (setting [10]) and in the experiment with Mus musculus [3] were 65 mg/kg, 62.5 mg/kg and more than 100 mg/kg, respectively.
Regarding `Cc1nn(C)c2c1N=C(Cc1ccccc1)N1CC(C)N=C21` (configuration not stated), the 50% effective dose (ED50) in the experiment on Rattus norvegicus [1] (setting [9]) is 62 mg/kg; in the experiment on Mus musculus [2] (setting [10]), 21.9 mg/kg; in the experiment on Mus musculus [3] it was more than 100 mg/kg.
With `CCCn1nc(C)c2c1C1=NC(C)CN1C(C)=N2` (configuration not stated), the results for the ED50 in the experiment with Mus musculus [2] (setting [10]) and with Mus musculus [3] were 37.7 mg/kg and more than 100 mg/kg, respectively.
Turning to `Cc1nn(C)c2c1N=CN1CC(C)N=C21` (configuration not stated), the values for the ED50 with Mus musculus [2] (setting [10]) and with Mus musculus [3] were 49.2 mg/kg and more than 100 mg/kg, respectively.
`CCC1=Nc2c(C)nn(CC)c2C2=NC(C)CN12` (configuration not stated): the figures for the ED50 with Mus musculus [2] (setting [10]), in the experiment with Rattus norvegicus [4] and with Mus musculus [3] were 27.2 mg/kg, 15.8 mg/kg and more than 100 mg/kg, respectively.
For `Cc1cn2c(CC(=O)O)nc3c(C)nn(C)c3c2n1`, the ED50 with Rattus norvegicus [1] (setting [9]), with Mus musculus [2] (setting [10]) and in the experiment on Mus musculus [3] was more than 100 mg/kg throughout.
In the case of `CCn1nc(C)c2c1C1=NC(C)CN1C(C)=N2` (configuration not stated), the ED50 with Mus musculus [2] (setting [10]) is 25.7 mg/kg; in the experiment on Rattus norvegicus [4], 14.8 mg/kg; in the experiment with Mus musculus [3], more than 100 mg/kg.
With `Cc1nn(C)c2c1N=C(C1CC1)N1CC(C)N=C21` (configuration not stated), the results for the ED50 with Rattus norvegicus [1] (setting [9]), in the experiment with Mus musculus [2] (setting [10]) and in the experiment on Mus musculus [3] were 12 mg/kg, 46.1 mg/kg and more than 100 mg/kg, respectively.
On to `CCc1nc2c(C)nn(C)c2c2nc(C)c(Cl)n12`, for which the ED50 is 100 mg/kg in the experiment on Rattus norvegicus [1] (setting [9]), more than 100 mg/kg in the experiment on Mus musculus [2] (setting [10]) and more than 100 mg/kg in the experiment on Mus musculus [3].
On to `CCc1nc2c(C)nn(C)c2c2nccn12`, for which the values for the ED50 in the experiment with Rattus norvegicus [1] (setting [9]), in the experiment with Mus musculus [2] (setting [10]) and in the experiment with Mus musculus [3] were 15 mg/kg, 34.2 mg/kg and more than 100 mg/kg, respectively.
`Cc1nn(C)c2c1N=C(C(C)C)N1CC(C)N=C21` (configuration not stated): the values for the ED50 in the experiment with Rattus norvegicus [1] (setting [9]), in the experiment on Mus musculus [2] (setting [10]) and in the experiment with Mus musculus [3] were 41 mg/kg, more than 100 mg/kg and more than 100 mg/kg, respectively.
Turning to `Cc1cn2c(C)nc3c(C)nn(C)c3c2n1`, the ED50 is less than 32 mg/kg with Rattus norvegicus [1] (setting [9]), 73 mg/kg in the experiment with Mus musculus [2] (setting [10]) and more than 100 mg/kg with Mus musculus [3].
`CCc1cn2c(CC)nc3c(C)nn(C)c3c2n1`: the ED50 in the experiment with Rattus norvegicus [1] (setting [9]) was 16 mg/kg; in the experiment with Mus musculus [2] (setting [10]), 20.6 mg/kg; with Mus musculus [3] it was more than 30 mg/kg.
Regarding `CC1=Nc2c(C)nn(C)c2C2=NC(C)(C)CN12`, the ED50 is 22.7 mg/kg in the experiment on Mus musculus [2] (setting [10]), 53.7 mg/kg in the experiment on Rattus norvegicus [4] and more than 100 mg/kg with Mus musculus [3].
Turning to `Cc1nn(C)c2c1nc(C)n1cc(Cc3ccccc3)nc21`, the ED50 is 86 mg/kg in the experiment with Rattus norvegicus [1] (setting [9]), 83.3 mg/kg in the experiment with Mus musculus [2] (setting [10]) and more than 100 mg/kg in the experiment with Mus musculus [3].
For the compound `CC[C@H]1CN2C(C)=Nc3c(C)nn(C)c3C2=N1`, the ED50 in the experiment on Rattus norvegicus [1] (setting [9]) is 38 mg/kg; in the experiment with Mus musculus [2] (setting [10]) it was 42.8 mg/kg; in the experiment on Mus musculus [3], more than 100 mg/kg.
As for `CC1=Nc2c(C)nn(C)c2C2=NC(C)C(C)N12` (stereo in doubt; cis), the ED50 is 26 mg/kg in the experiment with Rattus norvegicus [1] and 37.8 mg/kg in the experiment with Mus musculus [2].
With `CC1=Nc2c(C)nn(C)c2C2=NC(C)C(C)N12` (stereo in doubt; trans), the results for the ED50 in the experiment with Mus musculus [2] (setting [10]) and in the experiment with Mus musculus [3] were 69.1 mg/kg and more than 100 mg/kg, respectively.
`O=C(CCCN1CCC(O)(c2ccc(Cl)cc2)CC1)c1ccc(F)cc1` [HALOPERIDOL]: the ED50 was 0.3 mg/kg with Rattus norvegicus [1] (setting [9]), 0.27 mg/kg with Mus musculus [2] (setting [10]), 0.8 mg/kg with Rattus norvegicus [4] and more than 3 mg/kg in the experiment with Mus musculus [3].
`CSc1ccc2c(c1)N(CCC1CCCCN1C)c1ccccc1S2` (configuration not stated) [THIORIDAZINE]: the IC50 is 8.7 µM in [5]; more than 10 µM on Adenosine receptor A1; more than 10 µM in experiment [6]; more than 10 µM in experiment [7]; more than 10 µM in [8]. In addition, the ED50 was 5.8 mg/kg with Rattus norvegicus [1] (setting [9]), 3.9 mg/kg in the experiment on Monkey, 4.4 mg/kg in the experiment with Mus musculus [2] (setting [10]) and more than 10 mg/kg in the experiment on Mus musculus [3].

Usually ED50 stands for the dose at which the effect has come halfway, by size or by number of responders. In general, IC50 refers to the concentration at which inhibition is half-maximal.
